From the array DNA melting data of Ke et al. (doi:10.1101/2024.01.08.574731) come the findings set out here.

The nature of data set [1]: folding enthalpy; higher = less favourable; fluorescence melt of hairpins on a sequencing array, two-state fit. Particulars: sodium 0.088 M. The method, boiled down:
(§1)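 To match UV melts, fitted temperatures were raised by 9.35 °C. These fits were bootstrapped two-state models that gave melting temperature and folding enthalpy, combined by inverse variance over four replicates. The input was normalised Cy3 fluorescence of library hairpins with annealed Cy3 and quencher oligos on a sequenced MiSeq flow cell, imaged in 50 mM Na-HEPES pH 8.0, 25 mM NaCl in 2.5 °C steps up to 60 °C.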

Data set [2] in a line: melting temperature; fluorescence melt of hairpins on a sequencing array, two-state fit, raised by 9.35 °C to match UV melts. Conditions: sodium 0.088 M. An outline of the steps:
as §1

As for GCGATCGCGAAAGCGCGC (((..(((....)))))), in data set [1], the folding enthalpy is -15.4 kcal/mol. In data set [2], the Tm amounted to 55.2 °C.
In the same order, the values of GTCTGCGAAAGCATGGAC ((((((....)))..))) are -15.7 kcal/mol and 40.7 °C.
Taken in the same sequence, the figures for GGCCTCGAAAGAGCAGCC ((((((....)))..))) were -22.3 kcal/mol and 47.6 °C.
On to GATCCCGAAAGGGGGATC ((((((....)))..))), for which, in data set [1], the folding enthalpy was -20.1 kcal/mol. Besides, in data set [2], the Tm was determined as 51 °C.
In the same order, the values of CGTAGCGGAAACGCACG (((.(((....)))))) are -22.2 kcal/mol and 53.1 °C.
Taken in the same sequence, the figures for GCTCTGCGAAAGCGTAGC (((..((....))..))) were -17.6 kcal/mol and 38.2 °C.
Regarding GCGTACTGACGC ((((....)))), in data set [1], the folding enthalpy was -21.9 kcal/mol. For the same sequence, the Tm in data set [2] is 52.4 °C.
In the same order, the values of GCGATGCGAAAGCCTTGC ((.(.((....)).).)) are -25.4 kcal/mol and 36.3 °C.
In the same order, the values of GATCGACGAAAGTCAATC (((.(((....))).))) are -20.5 kcal/mol and 40.3 °C.
In the same order, the values of GTTTCGGGAAACCGAGAC ((.((((....)))).)) are -21.4 kcal/mol and 47.3 °C.
On to GGGGTTGGAAACAGTCCC (((..((....))..))), for which, in data set [1], the folding enthalpy was -24.5 kcal/mol. Further, the Tm in data set [2] came out at 36 °C.
Taken in the same sequence, the figures for GATCGACTGTCGATC ((((((...)))))) were -49 kcal/mol and 51.4 °C.
As to GCAATTCGAAAGAATGC (((.(((....)))))), in data set [1], the folding enthalpy was -29.3 kcal/mol. The Tm in data set [2] was determined as 48.1 °C.
Regarding GGCGGCGAAAGCCATGCC ((((((....)))..))), in data set [1], the folding enthalpy was -16.5 kcal/mol. For the same sequence, in data set [2], the Tm amounted to 59.8 °C.
In the same order, the values of GATCAACAAATTGATC ((((((....)))))) are -31.3 kcal/mol and 36.4 °C.
On to GATCAAGCAGTTGATC ((((((....)))))), for which, in data set [1], the folding enthalpy was -31.8 kcal/mol. The Tm in data set [2] amounted to 46.6 °C.
GGGGTAGGAAACTGCCCC ((((.((....)).)))): the folding enthalpy in data set [1] was -47.3 kcal/mol. Also, in data set [2], the Tm worked out at 57.2 °C.
In the same order, the values of GCAGGGGGAAACCTCTGC ((((.((....)).)))) are -39.1 kcal/mol and 55 °C.
Taken in the same sequence, the figures for GATCACATTAGTGATC ((((((....)))))) were -45 kcal/mol and 59.2 °C.
In the same order, the values of GATCCGTCCTCGGATC ((((((....)))))) are -48.3 kcal/mol and 58 °C.
For GATTACGAAAGTAAATC ((((((....))).))), the folding enthalpy in data set [1] was -19.9 kcal/mol. The Tm in data set [2] stood at 36 °C.
In the same order, the values of GCTATGCGAAAGCCAAGC (((..((....))..))) are -16.7 kcal/mol and 36.5 °C.
Taken in the same sequence, the figures for GTCCGGGGAAACCTGGAC ((((.((....)).)))) were -36.6 kcal/mol and 55.5 °C.
Taken in the same sequence, the figures for GTGCATTCGAAAGAACAC (((..(((....)))))) were -7.63 kcal/mol and 23.8 °C.
Regarding GATCTTTTGAAGATC ((((((...)))))), the folding enthalpy in data set [1] is -27.8 kcal/mol. Besides, in data set [2], the Tm is 43.6 °C.
Taken in the same sequence, the figures for GATCTGGCCCCAGATC ((((((....)))))) were -49.3 kcal/mol and 52.9 °C.
Taken in the same sequence, the figures for GGTCGCGAAAGCGAACC ((((((....))).))) were -15.2 kcal/mol and 67.3 °C.
Taken in the same sequence, the figures for GTCACAGCGAAAGCTGAC (((..(((....)))))) were -10.4 kcal/mol and 34.2 °C.
On to GATCAGGAGTCTGATC ((((((....)))))), for which, in data set [1], the folding enthalpy was -38.7 kcal/mol. Also, the Tm in data set [2] was determined as 48.2 °C.
With CCCTTGAAAAAGGG (((((....))))), the folding enthalpy in data set [1] was -16.9 kcal/mol. Moreover, the Tm in data set [2] came to 47.2 °C.
In the same order, the values of GATCGCCTCTGCGATC ((((((....)))))) are -37 kcal/mol and 66.5 °C.
In the same order, the values of GGAATGGGAAACTGTTCC ((((..(....)..)))) are -25.8 kcal/mol and 35 °C.
For the sequence GATCTGCAGTCAGATC ((((((....)))))), the folding enthalpy in data set [1] is -34.5 kcal/mol. The Tm in data set [2] was found to be 49.2 °C.
GATCGGTCACCGATC ((((((...)))))): in data set [1], the folding enthalpy is -36.2 kcal/mol. The Tm in data set [2] amounted to 55.8 °C.
In the same order, the values of GATCACCCGAGTGATC ((((((....)))))) are -41.3 kcal/mol and 57 °C.
Taken in the same sequence, the figures for GCTCCGCGAAAGCCTAGC (((..((....))..))) were -10.7 kcal/mol and 34.7 °C.
Taken in the same sequence, the figures for GTAATAGCGAAAGCTTAC (((..(((....)))))) were -12.6 kcal/mol and 30.2 °C.
